From ChEMBL document CHEMBL1149144, “Structure-based design of potent retinoid X receptor alpha agonists” (J Med Chem, 2004)
pEC50, pKi: −log10 of the molar value.

Experiments:
[1] = molecular target: T1, Retinoic acid receptor alpha (Homo sapiens, UniProt P10276); assay: Binding affinity for retinoic acid receptor alpha (RARalpha), using 9-cis-[3H]-retinoic acid
T1 sequence (P10276 whole entry): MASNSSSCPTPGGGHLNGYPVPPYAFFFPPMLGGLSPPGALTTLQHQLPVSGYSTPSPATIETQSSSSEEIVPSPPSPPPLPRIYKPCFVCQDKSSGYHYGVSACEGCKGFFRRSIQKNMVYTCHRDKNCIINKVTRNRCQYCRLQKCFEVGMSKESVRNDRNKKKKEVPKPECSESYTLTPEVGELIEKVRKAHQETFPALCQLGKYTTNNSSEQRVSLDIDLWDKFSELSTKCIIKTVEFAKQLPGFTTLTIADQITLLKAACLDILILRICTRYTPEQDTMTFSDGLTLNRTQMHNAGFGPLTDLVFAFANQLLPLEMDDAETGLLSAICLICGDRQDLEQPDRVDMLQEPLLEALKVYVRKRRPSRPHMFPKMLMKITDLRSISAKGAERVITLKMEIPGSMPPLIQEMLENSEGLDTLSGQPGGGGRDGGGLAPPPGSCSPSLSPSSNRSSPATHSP
Summary of the method: (§1)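 Scintillation proximity binding assay; Ki from competition of 2.5 nM 9-cis-RA at RXRα and RARα, with test compound up to 10 µM.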

[2] = molecular target: T1, Retinoic acid receptor alpha; assay: Effective concentration for Retinoic acid receptor alpha activity in CV-1 cells; type: functional, cell-based
Summary of the method: (§2)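 CV-1 monkey kidney cells transiently transfected with a full-length hRXRα expression vector (RXRα) or a GAL4-hRARα vector (RARα), each with an RXRα- or RARα-responsive reporter gene construct. Top concentration 10 µM; EC50 calculated from the reporter response.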

[3] = molecular target: T2, Retinoic acid receptor RXR-alpha (Homo sapiens, UniProt P19793); assay: Binding affinity for retinoid X receptor alpha (RXRalpha), using 9-cis-[3H]-retinoic acid; summary of the method: as §1
T2 sequence (P19793 whole entry): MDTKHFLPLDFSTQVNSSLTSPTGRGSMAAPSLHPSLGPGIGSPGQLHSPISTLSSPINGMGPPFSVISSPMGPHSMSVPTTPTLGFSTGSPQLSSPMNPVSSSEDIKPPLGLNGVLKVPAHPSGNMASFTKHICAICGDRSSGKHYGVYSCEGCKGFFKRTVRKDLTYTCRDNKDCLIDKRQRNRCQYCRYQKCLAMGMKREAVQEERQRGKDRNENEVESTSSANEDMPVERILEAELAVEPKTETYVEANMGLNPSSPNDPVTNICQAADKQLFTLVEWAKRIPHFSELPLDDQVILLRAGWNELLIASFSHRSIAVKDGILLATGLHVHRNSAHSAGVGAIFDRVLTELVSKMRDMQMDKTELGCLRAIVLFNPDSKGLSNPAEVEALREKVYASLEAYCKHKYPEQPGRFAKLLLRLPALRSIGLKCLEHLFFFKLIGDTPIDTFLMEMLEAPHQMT

[4] = molecular target: T2, Retinoic acid receptor RXR-alpha; assay: Effective concentration for Retinoid X receptor alpha activity in CV-1 cells; type: functional, cell-based; summary of the method: as §2
[5] = molecular target: T2, Retinoic acid receptor RXR-alpha; assay: Effective concentration for Retinoid X receptor alpha activity in CV-1 cells; Partial agonist; type: functional, cell-based; summary of the method: as §2
Rattus norvegicus [6] = assay: Effect on percent change in weight of liver to body at 30 mg/kg was measured in vivo in rats; type: functional
Summary of the method: (§3)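 Male Zucker diabetic fatty (ZDF) rats dosed orally with vehicle or compound in vehicle.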

Mus musculus [7] = assay: Effect on aspartate aminotransferase release by liver at 30 mg/kg was measured in vivo in mice; type: functional
Summary of the method: (§4)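 Male diabetic db/db mice given vehicle or compound in vehicle orally.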

Mus musculus [8] = assay: Effect on aspartate aminotransferase release by liver at 10 mg/kg was measured in vivo in mice; type: functional; summary of the method: as §4
Mus musculus [9] = assay: Effect on aspartate aminotransferase release by liver at 100 mg/kg was measured in vivo in mice; type: functional; summary of the method: as §4
Rattus norvegicus [10] = assay: Effect on nonesterified free fatty acid at 10 mg/kg was measured in vivo in rats; type: functional; summary of the method: as §3
Mus musculus [11] = assay: Effect on nonesterified free fatty acid at 10 mg/kg was measured in vivo in mice; type: functional; summary of the method: as §4
Rattus norvegicus [12] = assay: Antihyperglycemic activity of compound at 3 mg/kg was measured as percent glycosylated hemoglobin in vivo in rats; type: functional; summary of the method: as §3
Rattus norvegicus [13] = assay: Effect on percent change in weight of liver to body at 10 mg/kg was measured in vivo in rats; type: functional; summary of the method: as §3
Rattus norvegicus [14] = assay: Effect on nonesterified free fatty acid at 30 mg/kg was measured in vivo in rats; type: functional; summary of the method: as §3
Rattus norvegicus [15] = assay: Effect on aspartate aminotransferase release by liver at 10 mg/kg was measured in vivo in rats; type: functional; summary of the method: as §3
Rattus norvegicus [16] = assay: Effect on nonesterified free fatty acid at 3 mg/kg was measured in vivo in rats; type: functional; summary of the method: as §3
Mus musculus [17] = assay: Antihyperglycemic activity of compound at 10 mg/kg was determined in vivo in mice; type: functional
Summary of the method: (§5)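 Male diabetic db/db mice were given the test agent orally in vehicle, with a vehicle-only control group.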

Rattus norvegicus [18] = assay: Effect on lipid hydrolysis at 30 mg/kg was measured in vivo in rats; type: functional
Summary of the method: (§6)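 Male Zucker diabetic fatty (ZDF) rats were given the test agent orally in vehicle, with a vehicle-only control group.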

Mus musculus [19] = assay: Effect on nonesterified free fatty acid at 30 mg/kg was measured in vivo in mice; type: functional; summary of the method: as §4
Mus musculus [20] = assay: Antihyperglycemic activity of compound at 10 mg/kg was measured as percent glycosylated hemoglobin in vivo in mice; type: functional; summary of the method: as §4
Rattus norvegicus [21] = assay: Effect on aspartate aminotransferase release by liver at 30 mg/kg was measured in vivo in rats; type: functional; summary of the method: as §3
Rattus norvegicus [22] = assay: Antihyperglycemic activity of compound at 30 mg/kg was measured as percent glycosylated hemoglobin in vivo in rats; type: functional; summary of the method: as §3
Rattus norvegicus [23] = assay: Effect on percent change in weight of liver to body at 3 mg/kg was measured in vivo in rats; type: functional; summary of the method: as §3
Mus musculus [24] = assay: Effect on nonesterified free fatty acid at 100 mg/kg was measured in vivo in mice; type: functional; summary of the method: as §4
Mus musculus [25] = assay: Antihyperglycemic activity of compound at 30 mg/kg was measured as percent glycosylated hemoglobin in vivo in mice; type: functional; summary of the method: as §4
Mus musculus [26] = assay: Effect on percent change in weight of liver to body at 10 mg/kg was measured in vivo in mice; type: functional; summary of the method: as §4
Rattus norvegicus [27] = assay: Antihyperglycemic activity of compound at 3 mg/kg was determined in vivo in rats; type: functional; summary of the method: as §6
Rattus norvegicus [28] = assay: Effect on lipid hydrolysis at 10 mg/kg was measured in vivo in rats; type: functional; summary of the method: as §6
Rattus norvegicus [29] = assay: Antihyperglycemic activity of compound at 10 mg/kg was measured as percent glycosylated hemoglobin in vivo in rats; type: functional; summary of the method: as §3
Mus musculus [30] = assay: Effect on percent change in weight of liver to body at 100 mg/kg was measured in vivo in mice; type: functional; summary of the method: as §4
Rattus norvegicus [31] = assay: Effect on lipid hydrolysis at 3 mg/kg was measured in vivo in rats; type: functional; summary of the method: as §6
Mus musculus [32] = assay: Antihyperglycemic activity of compound at 100 mg/kg was determined in vivo in mice; type: functional; summary of the method: as §5
Mus musculus [33] = assay: Antihyperglycemic activity of compound at 100 mg/kg was measured as percent glycosylated hemoglobin in vivo in mice; type: functional; summary of the method: as §4
Rattus norvegicus [34] = assay: Effect on aspartate aminotransferase release by liver at 3 mg/kg was measured in vivo in rats; type: functional; summary of the method: as §3
Rattus norvegicus [35] = assay: Antihyperglycemic activity of compound was determined in vivo in rats; type: functional; summary of the method: as §6
Mus musculus [36] = assay: Effect on lipid hydrolysis at 100 mg/kg was measured in vivo in mice; type: functional; summary of the method: as §5
Mus musculus [37] = assay: Antihyperglycemic activity of compound at 30 mg/kg was determined in vivo in mice; type: functional; summary of the method: as §5
Mus musculus [38] = assay: Effect on percent change in weight of liver to body at 30 mg/kg was measured in vivo in mice; type: functional; summary of the method: as §4
Mus musculus [39] = assay: Effect on lipid hydrolysis at 30 mg/kg was measured in vivo in mice; type: functional; summary of the method: as §5
Rattus norvegicus [40] = assay: Antihyperglycemic activity of compound at 10 mg/kg was determined in vivo in rats; type: functional; summary of the method: as §6
Mus musculus [41] = assay: Effect on lipid hydrolysis at 10 mg/kg was measured in vivo in mice; type: functional; summary of the method: as §5

Cc1oc(/C=C/C(=O)O)cc1Cc1ccc2c(c1)C(C)(C)CCC2(C)C
pKi [1]: < 6.00
pEC50 [2]: < 5.00
pKi [3]: 6.80
pEC50 [4]: 6.97

CC1(C)CCC(C)(C)c2cc(C3CCCc4sc(/C=C/C(=O)O)cc43)ccc21 (stereo not given)
pKi [1]: < 6.00
pEC50 [2]: < 5.00
pKi [3]: 7.40
pEC50 [4]: 7.70

O=C1NC(=O)/C(=C/c2ccc(-c3cccc(C(F)(F)F)c3)o2)S1
pKi [3]: 5.13

CC1(C)CCC(C)(C)c2cc(Cc3coc(/C=C/C(=O)O)c3)ccc21
pKi [1]: < 6.00
pKi [3]: 6.86

CC1(C)CCC(C)(C)c2cc(C3CCCc4oc(/C=C/C(=O)O)nc43)ccc21 (stereo not given)
pKi [1]: < 6.00
pKi [3]: 6.80
pEC50 [4]: 7.38

CCCOc1cc2c(cc1C1CCCc3oc(/C=C/C(=O)O)cc31)C(C)(C)CCC2(C)C (stereo not given)
pKi [1]: < 6.00
pEC50 [2]: < 5.00
pKi [3]: 7.00
pEC50 [5]: 6.86

CC1(C)CCC(C)(C)c2cc(C3CCCc4oc(/C=C/C(=O)O)cc43)ccc21 (racemic)
Activity (Rattus norvegicus [6]): 7.06%
Activity (Mus musculus [7]): 116 U l-1
Activity (Mus musculus [8]): 137 U l-1
pKi [1]: < 6.00
Activity (Mus musculus [9]): 158 U l-1
Activity (Rattus norvegicus [10]): 0.49 m equiv l-1
Activity (Mus musculus [11]): 0.45 m equiv l-1
Activity (Rattus norvegicus [12]): 7.75%
Activity (Rattus norvegicus [13]): 6.56%
Activity (Rattus norvegicus [14]): 0.38 m equiv l-1
Activity (Rattus norvegicus [15]): 108 U l-1
Activity (Rattus norvegicus [16]): 0.8 m equiv l-1
pEC50 [2]: < 5.00
Activity (Mus musculus [17]): 346 mg/dL
Activity (Rattus norvegicus [18]): 1353 mg/dL
pKi [3]: 8.22
Activity (Mus musculus [19]): 0.56 m equiv l-1
Activity (Mus musculus [20]): 9.41%
Activity (Rattus norvegicus [21]): 136 U l-1
Activity (Rattus norvegicus [22]): 7.04%
Activity (Rattus norvegicus [23]): 5.74%
Activity (Mus musculus [24]): 0.4 m equiv l-1
Activity (Mus musculus [25]): 8.84%
Activity (Mus musculus [26]): 8.23%
Activity (Rattus norvegicus [27]): 147 mg/dL
Activity (Rattus norvegicus [28]): 2199 mg/dL
Activity (Rattus norvegicus [29]): 7.44%
Activity (Mus musculus [30]): 9.33%
Activity (Rattus norvegicus [31]): 2462 mg/dL
Activity (Mus musculus [32]): 233 mg/dL
Activity (Mus musculus [33]): 8.51%
Activity (Rattus norvegicus [34]): 98 U l-1
Activity (Rattus norvegicus [35]): 118 mg/dL
Activity (Mus musculus [36]): 62 mg/dL
Activity (Mus musculus [37]): 309 mg/dL
Activity (Mus musculus [38]): 8.58%
pEC50 [4]: 8.52
Activity (Mus musculus [39]): 83 mg/dL
Activity (Rattus norvegicus [40]): 129 mg/dL
Activity (Mus musculus [41]): 91 mg/dL

CC1(C)CCC(C)(C)c2cc(C3CCCc4oc(/C=C/C(=O)O)cc43)ccc21 (single isomer, unassigned)
pKi [1]: < 6.00
pEC50 [2]: < 5.00
pKi [3]: 6.70
pEC50 [4]: 7.40

CC1(C)CCC(C)(C)c2cc(C3CCCc4oc(/C=C/C(=O)O)cc43)ccc21 (stereo in doubt)
pKi [1]: < 6.00
pEC50 [2]: < 5.00
pKi [3]: 8.30
pEC50 [4]: 8.30

CC1(C)CCC(C)(C)c2cc(C3CCCc4oc(/C=C/C(=O)O)cc43)ccc21 (stereo in doubt; 60)
pKi [1]: < 6.00
pEC50 [2]: < 6.10
pKi [3]: 7.05
pEC50 [4]: 7.01
